From ChEMBL document CHEMBL3608239, “Identification and optimisation of a 4',5-bisthiazole series of selective phosphatidylinositol-3 kinase alpha inhibitors” (Bioorg Med Chem Lett, 2015) come the findings set out here.

The nature of data set [1]: Permeability of the compound from apical to basolateral side in human Caco2 cells. The data set is classed as ADME, cell-based. To be noted: Caco-2, read-out: permeability. In general terms: Passage across Caco-2 layers is used to estimate intestinal permeability.
Data set [2] is described as follows: Permeability of the compound from basolateral to apical side in human Caco2 cells. The data set is classed as ADME, cell-based. To be noted: Caco-2, read-out: permeability.
A short description of data set [3]: Plasma concentration in athymic nude mouse at 10 mg/kg, iv after 2 hrs. The data set is classed as ADME, organism-based. The method, boiled down: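 Female athymic nude mice, conscious, with free access to food, given a bolus intravenous dose of 10 mg kg-1. Plasma levels measured 1 and 2 h after dosing.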
A short description of data set [4]: Oral bioavailability in Sprague-Dawley rat at 3 mg/kg. The data set is classed as ADME, organism-based. To be noted: in vivo. The method, boiled down: (§1)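 Female Sprague-Dawley rats, conscious, permanently cannulated, with free access to food. Dosed 1.0 mg kg-1 intravenously or 3.0 mg kg-1 orally as a suspension. Blood levels followed from 5 min to 48 h after dosing.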

Data set [5] has as its system Rattus norvegicus. In words: Volume of distribution in Sprague-Dawley rat at 3 mg/kg, po. The data set is classed as ADME, organism-based. To be noted: in vivo. In short, it runs like this: as §1

SMILES strings stand for the structures.

As to `Cc1nc(NC(=O)N2C[C@H](O)C[C@H]2C(N)=O)sc1-c1csc(C(C)(C)C)n1`, in data set [1], the Papp A→B was 0.7 ×10⁻⁶ cm/s. The Papp B→A in data set [2] was 8.4 ×10⁻⁶ cm/s.

For the compound `Cc1nc(NC(=O)N2C[C@H](F)C[C@H]2C(N)=O)sc1-c1csc(C(C)(C)C)n1`, the Papp A→B in data set [1] was found to be 5.5 ×10⁻⁶ cm/s. Besides, the Papp B→A in data set [2] was 20.7 ×10⁻⁶ cm/s.

As for `Cc1nc(NC(=O)N2CCC[C@H]2C(N)=O)sc1-c1ccc(S(C)(=O)=O)c(F)c1`, in data set [1], the Papp A→B was 1.4 ×10⁻⁶ cm/s. Further, the Papp B→A in data set [2] worked out at 7.7 ×10⁻⁶ cm/s.

Regarding `Cc1nc(NC(=O)N2CC[C@H](O)[C@H]2C(N)=O)sc1-c1csc(C(C)(C)C)n1`, in data set [1], the Papp A→B came to 0.9 ×10⁻⁶ cm/s. Further, in data set [2], the Papp B→A came to 12.4 ×10⁻⁶ cm/s.

Turning to `Cc1nc(NC(=O)N2C[C@@H](O)C[C@H]2C(N)=O)sc1-c1csc(C(C)(C)C)n1`, the Papp A→B in data set [1] amounted to 1.2 ×10⁻⁶ cm/s. In data set [2], the Papp B→A came to 20.8 ×10⁻⁶ cm/s.

Regarding `Cc1nc(NC(=O)N2CC[C@H](C)[C@H]2C(N)=O)sc1-c1csc(C(C)(C)C)n1`, the Papp A→B in data set [1] was found to be 11.1 ×10⁻⁶ cm/s. Further, the Papp B→A in data set [2] amounted to 17.4 ×10⁻⁶ cm/s.

As for `Cc1nc(NC(=O)N2CCC[C@@]2(C)C(N)=O)sc1-c1csc(C(C)(C)C)n1`, in data set [1], the Papp A→B is 14.5 ×10⁻⁶ cm/s. In addition, the Papp B→A in data set [2] worked out at 17.4 ×10⁻⁶ cm/s. In data set [3], this compound had a concentration at 2 h of less than 50 nM.

As for `Cc1nc(NC(=O)N2C[C@H](N(C)C)C[C@H]2C(N)=O)sc1-c1csc(C2(C)CC2)n1`, in data set [4], the bioavailability (usually the share of a dose that reaches the circulation, judged against a reference dose that is usually intravenous) stood at 59%. The same compound yielded a Vd in data set [5] of 3.3 L/kg.
